Experiments:
Histone deacetylase 8 = target: T1, Histone deacetylase 8 (Homo sapiens, UniProt Q9BY41); assay: Inhibition of recombinant full-length HDAC8 (unknown origin) using MAZ1600/MAZ1675 as substrate assessed as release of 7 amino-4-methylcoumarin measured every 5 mins by fluorescence assay
T1 sequence (Q9BY41 whole entry): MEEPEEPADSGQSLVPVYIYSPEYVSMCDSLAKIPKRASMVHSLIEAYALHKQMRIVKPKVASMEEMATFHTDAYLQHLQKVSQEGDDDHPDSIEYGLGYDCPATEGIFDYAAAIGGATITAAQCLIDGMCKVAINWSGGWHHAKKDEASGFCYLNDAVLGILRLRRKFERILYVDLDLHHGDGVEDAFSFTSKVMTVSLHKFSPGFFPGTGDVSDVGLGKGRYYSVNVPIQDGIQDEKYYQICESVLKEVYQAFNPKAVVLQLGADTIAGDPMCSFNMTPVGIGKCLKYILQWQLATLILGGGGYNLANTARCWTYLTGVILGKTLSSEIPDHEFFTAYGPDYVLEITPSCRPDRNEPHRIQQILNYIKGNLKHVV
How it was run: (§1)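 AMC release after deacetylase plus trypsin action read every 5 min. First derivative in the linear range used. Replicates normalised to DMSO controls (<0.5%). IC50 by logistic regression, unconstrained max/min.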

Histone deacetylase 2 = Histone deacetylase 2 (Homo sapiens, UniProt Q92769); assay: Inhibition of recombinant full-length HDAC2 (unknown origin) using MAZ1600/MAZ1675 as substrate assessed as release of 7 amino-4-methylcoumarin measured every 5 mins by fluorescence assay; how it was run: as §1
Chain of Histone deacetylase 2 (Q92769 whole entry): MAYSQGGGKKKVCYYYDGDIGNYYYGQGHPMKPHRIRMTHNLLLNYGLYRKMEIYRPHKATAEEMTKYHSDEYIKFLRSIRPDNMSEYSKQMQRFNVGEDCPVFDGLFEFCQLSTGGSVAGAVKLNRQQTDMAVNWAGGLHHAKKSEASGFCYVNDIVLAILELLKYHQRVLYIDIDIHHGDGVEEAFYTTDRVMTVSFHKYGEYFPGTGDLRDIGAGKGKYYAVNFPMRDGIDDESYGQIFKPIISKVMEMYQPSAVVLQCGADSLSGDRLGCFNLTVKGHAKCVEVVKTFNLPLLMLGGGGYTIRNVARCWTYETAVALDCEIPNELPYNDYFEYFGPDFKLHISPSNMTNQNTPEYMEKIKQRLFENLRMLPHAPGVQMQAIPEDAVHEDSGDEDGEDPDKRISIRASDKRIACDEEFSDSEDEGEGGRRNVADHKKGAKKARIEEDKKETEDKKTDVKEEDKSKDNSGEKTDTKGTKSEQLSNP

Histone deacetylase 1 = Histone deacetylase 1 (Homo sapiens, UniProt Q13547); assay: Inhibition of recombinant full-length HDAC1 (unknown origin) using MAZ1600/MAZ1675 as substrate assessed as release of 7 amino-4-methylcoumarin measured every 5 mins by fluorescence assay; how it was run: as §1
Chain of Histone deacetylase 1 (Q13547 whole entry): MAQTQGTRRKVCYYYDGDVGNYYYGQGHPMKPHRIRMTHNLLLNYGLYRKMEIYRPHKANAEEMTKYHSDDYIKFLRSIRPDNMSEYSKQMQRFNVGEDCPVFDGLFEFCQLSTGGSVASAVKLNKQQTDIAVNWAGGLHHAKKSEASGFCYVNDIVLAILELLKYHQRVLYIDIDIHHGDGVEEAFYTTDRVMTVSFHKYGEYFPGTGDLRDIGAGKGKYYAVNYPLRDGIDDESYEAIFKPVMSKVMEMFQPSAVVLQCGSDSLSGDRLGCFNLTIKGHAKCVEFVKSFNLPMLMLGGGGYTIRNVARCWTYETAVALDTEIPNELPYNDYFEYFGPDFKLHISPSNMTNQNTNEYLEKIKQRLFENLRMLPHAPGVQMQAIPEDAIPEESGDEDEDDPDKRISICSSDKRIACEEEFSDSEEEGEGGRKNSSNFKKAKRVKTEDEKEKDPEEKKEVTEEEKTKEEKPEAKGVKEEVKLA

[1] = target: T2, Protein deacetylase HDAC6 (Homo sapiens, UniProt Q9UBN7); assay: Inhibition of recombinant full-length HDAC6 (unknown origin) using MAZ1600/MAZ1675 as substrate assessed as release of 7 amino-4-methylcoumarin measured every 5 mins by fluorescence assay
T2 sequence (Q9UBN7 whole entry): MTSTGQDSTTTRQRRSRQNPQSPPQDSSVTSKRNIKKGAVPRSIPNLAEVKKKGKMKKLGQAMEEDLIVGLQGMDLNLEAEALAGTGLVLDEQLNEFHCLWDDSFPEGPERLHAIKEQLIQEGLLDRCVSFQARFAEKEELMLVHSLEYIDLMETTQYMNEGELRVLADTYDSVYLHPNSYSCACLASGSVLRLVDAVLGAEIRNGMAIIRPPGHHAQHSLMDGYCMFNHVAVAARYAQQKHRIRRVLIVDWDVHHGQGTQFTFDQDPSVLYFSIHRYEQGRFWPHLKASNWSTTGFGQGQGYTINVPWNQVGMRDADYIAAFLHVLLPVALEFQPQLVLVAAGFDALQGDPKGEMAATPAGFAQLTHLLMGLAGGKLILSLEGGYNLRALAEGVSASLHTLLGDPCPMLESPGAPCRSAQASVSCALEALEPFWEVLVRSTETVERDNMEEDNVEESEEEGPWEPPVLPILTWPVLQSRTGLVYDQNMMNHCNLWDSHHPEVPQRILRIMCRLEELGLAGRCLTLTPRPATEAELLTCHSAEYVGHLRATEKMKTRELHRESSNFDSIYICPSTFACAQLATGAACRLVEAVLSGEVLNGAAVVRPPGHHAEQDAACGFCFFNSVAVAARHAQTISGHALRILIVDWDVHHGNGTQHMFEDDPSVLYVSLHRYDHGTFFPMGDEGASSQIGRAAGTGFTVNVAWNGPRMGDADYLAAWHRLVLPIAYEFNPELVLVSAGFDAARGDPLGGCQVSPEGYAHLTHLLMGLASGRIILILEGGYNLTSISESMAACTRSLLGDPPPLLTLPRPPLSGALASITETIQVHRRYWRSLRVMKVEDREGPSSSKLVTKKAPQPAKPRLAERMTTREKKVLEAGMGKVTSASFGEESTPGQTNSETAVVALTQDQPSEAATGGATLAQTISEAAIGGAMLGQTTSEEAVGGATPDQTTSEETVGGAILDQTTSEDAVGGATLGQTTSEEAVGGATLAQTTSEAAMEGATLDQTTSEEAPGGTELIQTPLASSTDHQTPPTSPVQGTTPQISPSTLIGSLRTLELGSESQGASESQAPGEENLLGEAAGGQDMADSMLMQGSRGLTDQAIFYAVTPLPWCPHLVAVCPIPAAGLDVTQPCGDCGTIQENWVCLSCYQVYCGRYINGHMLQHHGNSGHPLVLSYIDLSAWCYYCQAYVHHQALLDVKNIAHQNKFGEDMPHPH
How it was run: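 AMC release after deacetylase/trypsin action read every 5 min. Linear-range first derivative normalised to DMSO controls (<0.5%). IC50 by unconstrained logistic regression.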

Histone deacetylase 3 = Histone deacetylase 3 (Homo sapiens, UniProt O15379); assay: Inhibition of recombinant full-length HDAC3 (unknown origin) using MAZ1600/MAZ1675 as substrate assessed as release of 7 amino-4-methylcoumarin measured every 5 mins by fluorescence assay
Chain of Histone deacetylase 3 (O15379 whole entry): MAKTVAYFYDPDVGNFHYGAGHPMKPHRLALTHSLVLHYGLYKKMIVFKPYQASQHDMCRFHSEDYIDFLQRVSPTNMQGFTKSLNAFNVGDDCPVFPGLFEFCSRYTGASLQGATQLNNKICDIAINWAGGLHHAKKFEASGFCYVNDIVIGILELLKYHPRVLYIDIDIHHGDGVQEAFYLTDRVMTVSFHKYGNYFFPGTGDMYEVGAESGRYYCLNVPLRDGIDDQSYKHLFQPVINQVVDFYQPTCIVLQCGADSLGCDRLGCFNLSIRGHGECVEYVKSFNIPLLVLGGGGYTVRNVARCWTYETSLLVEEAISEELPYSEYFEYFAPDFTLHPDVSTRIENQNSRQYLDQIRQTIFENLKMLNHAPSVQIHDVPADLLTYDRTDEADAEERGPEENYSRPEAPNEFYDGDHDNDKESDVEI

[2] = Cytotoxicity against human NMC-797 cells assessed as cell viability after 48 hrs by luminescence assay; type: functional, cell-based; details: NMC-797, 48 h
How it was run: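 797 cells seeded at 2.0×10^4 cells/well in 384-well plates. Compound was pin-transferred in a dose-response series with 0.02% DMSO final and incubated 48 h. Viability was read as ATP-dependent luminescence. IC50 was estimated by logistic regression of replicate measurements against dose, with standard error of logIC50.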

[3] = Cytotoxicity against human NMC-10326 cells assessed as cell viability after 48 hrs by luminescence assay; type: functional, cell-based
How it was run: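 Cells seeded in 384-well plates at 2.0×10^4 cells/well; compound pin-transferred in a dose series, final DMSO 0.02%. After 48 h exposure, viability read as ATP-dependent luminescence (ATPLite). IC50 estimated from replicate measurements by logistic regression.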

CC(C)[C@@H]1NC(=O)[C@]2(C)CSC(=N2)c2ccnc(c2)CNC(=O)C[C@@H](/C=C/CCS)NC1=O
IC50 (Histone deacetylase 8): 1490 nM
IC50 (Histone deacetylase 2): 20.8 nM
IC50 (Histone deacetylase 1): 13.2 nM
IC50 [1]: 2850 nM
IC50 (Histone deacetylase 3): 14.6 nM

CC(C)[C@@H]1NC(=O)[C@]2(C)CSC(=N2)c2cccc(n2)CNC(=O)C[C@@H](/C=C/CCS)OC1=O
IC50 ([2]; read-out: IC50): 220 nM
IC50 ([2]; read-out: pIC50 (converted)): 222 nM
IC50 (Histone deacetylase 8): 341 nM
IC50 ([3]; read-out: IC50): 290 nM
IC50 ([3]; read-out: pIC50 (converted)): 298 nM
IC50 [1]: 48.5 nM
IC50 (Histone deacetylase 3): 3.07 nM

CC(C)[C@@H]1NC(=O)[C@]2(C)CSC(=N2)c2ccnc(c2)CNC(=O)C[C@@H](/C=C/CCS)OC1=O
IC50 ([2]; read-out: IC50): 90 nM
IC50 ([2]; read-out: pIC50 (converted)): 93.1 nM
IC50 (Histone deacetylase 8): 102 nM
IC50 ([3]; read-out: IC50): 120 nM
IC50 ([3]; read-out: pIC50 (converted)): 122 nM
IC50 (Histone deacetylase 2): 4.42 nM
IC50 (Histone deacetylase 1): 2.2 nM
IC50 [1]: 35.2 nM
IC50 (Histone deacetylase 3): 2.31 nM

CCCCCCCC(=O)SCC/C=C/[C@@H]1CC(=O)NCc2cccc(n2)C2=N[C@@](C)(CS2)C(=O)N[C@@H](C(C)C)C(=O)N1
IC50 (Histone deacetylase 2): 472 nM
IC50 (Histone deacetylase 1): 340 nM
IC50 (Histone deacetylase 3): 332 nM

CC(C)[C@@H]1NC(=O)[C@]2(C)CSC(=N2)c2cccc(n2)CNC(=O)C[C@@H](/C=C/CCS)NC1=O
IC50 (Histone deacetylase 2): 69.8 nM
IC50 (Histone deacetylase 1): 42 nM
IC50 (Histone deacetylase 3): 42.5 nM

CCCCCCCC(=O)SCC/C=C/[C@@H]1CC(=O)NCc2cc(ccn2)C2=N[C@@](C)(CS2)C(=O)N[C@@H](C(C)C)C(=O)O1
IC50 (Histone deacetylase 2): 655 nM
IC50 (Histone deacetylase 1): 340 nM
IC50 (Histone deacetylase 3): 320 nM

CCCCCCCC(=O)SCC/C=C/[C@@H]1CC(=O)NCc2cc(ccn2)C2=N[C@@](C)(CS2)C(=O)N[C@@H](C(C)C)C(=O)N1
IC50 (Histone deacetylase 2): 1240 nM
IC50 (Histone deacetylase 1): 817 nM
IC50 (Histone deacetylase 3): 846 nM

CCCCCCCC(=O)SCC/C=C/[C@@H]1CC(=O)NCc2cccc(n2)C2=N[C@@](C)(CS2)C(=O)N[C@@H](C(C)C)C(=O)O1
IC50 (Histone deacetylase 2): 350 nM
IC50 (Histone deacetylase 1): 204 nM
IC50 (Histone deacetylase 3): 332 nM

CC(C)[C@@H]1NC(=O)[C@]2(C)CSC(=N2)c2csc(n2)CNC(=O)C[C@@H](/C=C/CCS)NC1=O
IC50 ([2]; read-out: IC50): 1740 nM
IC50 ([2]; read-out: pIC50 (converted)): 1730 nM
IC50 (Histone deacetylase 8): 255 nM
IC50 ([3]; read-out: IC50): 11900 nM
IC50 ([3]; read-out: pIC50 (converted)): 11900 nM
